Measurements published in ChEMBL document CHEMBL4376814, “Novel cyclin-dependent kinase 9 (CDK9) inhibitor with suppression of cancer stemness activity against non-small-cell lung cancer” (Eur J Med Chem, 2019).
Calls of active or inactive are those of the source. The rule behind the calls is not given here.

Key:
[1] = molecular target: Serine/threonine-protein kinase ULK2 (Homo sapiens) (UniProt Q8IYT8); assay: Inhibition of human ULK2 (1 to 306 residues) using casein as substrate measured after 40 mins in presence of [gamma33P]ATP by scintillation counting method relative to control
Serine/threonine-protein kinase ULK2 (Homo sapiens), sequence (Q8IYT8 whole entry, the tested form may be a part): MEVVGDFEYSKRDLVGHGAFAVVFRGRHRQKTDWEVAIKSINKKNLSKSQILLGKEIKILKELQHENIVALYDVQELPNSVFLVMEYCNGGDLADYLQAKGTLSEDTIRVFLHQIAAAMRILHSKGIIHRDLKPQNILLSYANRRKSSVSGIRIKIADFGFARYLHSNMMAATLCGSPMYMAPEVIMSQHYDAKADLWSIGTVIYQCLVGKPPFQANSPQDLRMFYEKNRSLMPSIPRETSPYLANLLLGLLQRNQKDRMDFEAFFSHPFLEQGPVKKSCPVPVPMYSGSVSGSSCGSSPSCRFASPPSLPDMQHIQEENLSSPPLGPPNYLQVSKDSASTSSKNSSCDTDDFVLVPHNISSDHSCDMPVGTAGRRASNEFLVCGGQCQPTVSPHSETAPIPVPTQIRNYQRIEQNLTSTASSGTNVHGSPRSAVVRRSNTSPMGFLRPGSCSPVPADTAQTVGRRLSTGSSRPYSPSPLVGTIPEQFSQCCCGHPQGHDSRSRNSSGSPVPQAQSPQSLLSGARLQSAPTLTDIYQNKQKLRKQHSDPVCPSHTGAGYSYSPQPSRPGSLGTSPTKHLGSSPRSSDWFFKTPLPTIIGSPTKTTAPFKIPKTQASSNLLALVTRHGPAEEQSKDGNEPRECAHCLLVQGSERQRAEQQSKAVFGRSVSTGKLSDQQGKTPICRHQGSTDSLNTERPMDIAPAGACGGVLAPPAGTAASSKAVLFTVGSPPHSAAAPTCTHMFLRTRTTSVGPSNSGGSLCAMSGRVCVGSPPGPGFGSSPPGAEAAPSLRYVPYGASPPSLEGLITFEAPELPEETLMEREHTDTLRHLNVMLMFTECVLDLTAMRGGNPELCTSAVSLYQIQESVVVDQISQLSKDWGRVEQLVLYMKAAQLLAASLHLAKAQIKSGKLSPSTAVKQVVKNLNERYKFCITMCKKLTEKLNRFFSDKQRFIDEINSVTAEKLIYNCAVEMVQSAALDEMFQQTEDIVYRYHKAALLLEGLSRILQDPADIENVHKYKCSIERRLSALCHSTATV

[2] = molecular target: Serine/threonine-protein kinase MARK2 (Homo sapiens) (UniProt Q7KZI7); assay: Inhibition of recombinant full-length human PAR1Balpha at 1 uM using KKKVSRSGLYRSPSMPENLNRPR as substrate measured after 40 mins in presence of [gamma33P]ATP by scintillation counting method relative to control
[3] = molecular target: Mitogen-activated protein kinase kinase kinase kinase 4 (Homo sapiens) (UniProt O95819); assay: Inhibition of recombinant human MAP4K4 (1 to 328 residues) at 1 uM using RLGRDKYKTLRQIRQ as substrate measured after 40 mins in presence of [gamma33P]ATP by scintillation counting method relative to control
[4] = molecular target: Calcium/calmodulin-dependent protein kinase type 1D (Homo sapiens) (UniProt Q8IU85); assay: Inhibition of recombinant full-length human CaMK1delta at 1 uM using calmodulin as substrate measured after 40 mins in presence of [gamma33P]ATP by scintillation counting method relative to control
[5] = test system: Glycogen synthase kinase-3 alpha (Homo sapiens), P49840 [UNDEFINED MUTATION]; assay: Inhibition of recombinant full-length human GSK3alpha (2 to end residues) S449A mutant at 1 uM using phospho GS2 peptide as substrate measured after 40 mins in presence of [gamma33P]ATP by scintillation counting method relative to control
Glycogen synthase kinase-3 alpha (Homo sapiens), P49840 [UNDEFINED MUTATION], sequence (P49840 whole entry, looked up, stated change not applied): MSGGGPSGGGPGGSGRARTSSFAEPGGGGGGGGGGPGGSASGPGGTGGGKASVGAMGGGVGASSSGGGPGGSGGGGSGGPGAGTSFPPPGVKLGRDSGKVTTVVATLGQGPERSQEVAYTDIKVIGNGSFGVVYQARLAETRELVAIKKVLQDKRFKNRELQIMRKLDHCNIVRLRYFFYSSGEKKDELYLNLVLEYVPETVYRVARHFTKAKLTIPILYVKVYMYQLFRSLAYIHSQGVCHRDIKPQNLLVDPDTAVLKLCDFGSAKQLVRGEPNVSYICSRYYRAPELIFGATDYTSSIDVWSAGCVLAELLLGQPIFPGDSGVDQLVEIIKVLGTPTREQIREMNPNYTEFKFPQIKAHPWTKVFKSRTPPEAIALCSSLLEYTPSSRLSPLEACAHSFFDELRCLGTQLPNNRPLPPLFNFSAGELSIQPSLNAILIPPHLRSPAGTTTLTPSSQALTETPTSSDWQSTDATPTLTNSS

[6] = molecular target: Serine/threonine-protein kinase Sgk3 (Homo sapiens) (UniProt Q96BR1); assay: Inhibition of human SGK3 (119 to end residues) at 1 uM using GRPRTSSFAEGKK as substrate measured after 40 mins in presence of [gamma33P]ATP by scintillation counting method relative to control
Procedure, shortened: (§1)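 Percent inhibition of kinase activity at a single compound concentration, measured by the outsourced Eurofins KinaseProfiler panel. Values are the mean of two independent experiments.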

[7] = test system: A549; assay: Downregulation of KLF4 in human A549 cells at 0.25 to 1 uM by Western blot analysis; type: functional, cell-based
[8] = test system: A549; assay: Induction of apoptosis in human A549 cells assessed as necrotic cells at 0.25 uM after 48 hrs by AnnexinV-FITC/PI staining-based flow cytometric analysis (reference value: 0.664%); type: functional
[9] = molecular target: CDK4/Cyclin D3 (Homo sapiens) (UniProt P11802+P30281); assay: Inhibition of recombinant full-length human CDK4/cyclinD3 at 1 uM using Rb fragment as substrate measured after 40 mins in presence of [gamma33P]ATP by scintillation counting method relative to control; type: protein-complex assay; procedure, shortened: as §1
[10] = molecular target: PAS domain-containing serine/threonine-protein kinase (Homo sapiens) (UniProt Q96RG2); assay: Inhibition of recombinant human PASK (995 to end residues) at 1 uM using KKLNRTLSFAEPG as substrate measured after 40 mins in presence of [gamma33P]ATP by scintillation counting method relative to control
[11] = species: Homo sapiens; assay: Inhibition of human Ros V2262A mutant (1883 to end residues) at 1 uM using KKKSPGEYVNIEFG as substrate measured after 40 mins in presence of [gamma33P]ATP by scintillation counting method relative to control; procedure, shortened: as §1
[12] = test system: A549; assay: Induction of apoptosis in human A549 cells assessed as early apoptotic cells at 0.25 uM after 48 hrs by AnnexinV-FITC/PI staining-based flow cytometric analysis (reference value: 2.91%); type: functional
[13] = molecular target: Phosphorylase b kinase gamma catalytic chain, skeletal muscle/heart isoform (Homo sapiens) (UniProt Q16816); assay: Inhibition of recombinant full-length human PhKgamma1 at 1 uM using KKLNRTLSFAEPG as substrate measured after 120 mins in presence of [gamma33P]ATP by scintillation counting method relative to control
Phosphorylase b kinase gamma catalytic chain, skeletal muscle/heart isoform (Homo sapiens), sequence (Q16816 whole entry, looked up, canonical isoform): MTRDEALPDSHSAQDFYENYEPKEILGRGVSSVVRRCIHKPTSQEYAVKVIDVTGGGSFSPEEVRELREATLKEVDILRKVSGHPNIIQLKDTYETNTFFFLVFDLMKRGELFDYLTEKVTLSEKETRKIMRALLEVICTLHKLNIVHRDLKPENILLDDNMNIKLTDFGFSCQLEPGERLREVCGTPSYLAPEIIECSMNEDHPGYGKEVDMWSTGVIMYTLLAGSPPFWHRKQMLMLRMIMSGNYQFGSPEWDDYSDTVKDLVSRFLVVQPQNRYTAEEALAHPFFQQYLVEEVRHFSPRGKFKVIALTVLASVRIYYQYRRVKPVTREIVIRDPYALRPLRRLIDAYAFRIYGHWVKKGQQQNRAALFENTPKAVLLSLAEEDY

[14] = test system: Angiopoietin-1 receptor (Homo sapiens), Q02763 [Q939H,Q940H,R849W]; assay: Inhibition of human Tie2 Q939H/Q940H/R849W mutant (771 to end residues) at 1 uM using EFPIYDFLPAKKK as substrate measured after 40 mins in presence of [gamma33P]ATP by scintillation counting method relative to control
Procedure, shortened: (§2)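 Single-point inhibition at 1 µM was measured in the Eurofins KinaseProfiler panel. Values are the mean of two independent experiments.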

[15] = molecular target: Rho-associated protein kinase 1 (Homo sapiens) (UniProt Q13464); assay: Inhibition of recombinant human ROCK1 (17 to 535 residues) at 1 uM using KEAKEKRQEQIAKR as substrate incubated for 40 mins in presence of [gamma-33P]ATP by radiometric assay relative to control; procedure, shortened: as §2
Rho-associated protein kinase 1 (Homo sapiens), sequence (Q13464 2-1354 limits assumed): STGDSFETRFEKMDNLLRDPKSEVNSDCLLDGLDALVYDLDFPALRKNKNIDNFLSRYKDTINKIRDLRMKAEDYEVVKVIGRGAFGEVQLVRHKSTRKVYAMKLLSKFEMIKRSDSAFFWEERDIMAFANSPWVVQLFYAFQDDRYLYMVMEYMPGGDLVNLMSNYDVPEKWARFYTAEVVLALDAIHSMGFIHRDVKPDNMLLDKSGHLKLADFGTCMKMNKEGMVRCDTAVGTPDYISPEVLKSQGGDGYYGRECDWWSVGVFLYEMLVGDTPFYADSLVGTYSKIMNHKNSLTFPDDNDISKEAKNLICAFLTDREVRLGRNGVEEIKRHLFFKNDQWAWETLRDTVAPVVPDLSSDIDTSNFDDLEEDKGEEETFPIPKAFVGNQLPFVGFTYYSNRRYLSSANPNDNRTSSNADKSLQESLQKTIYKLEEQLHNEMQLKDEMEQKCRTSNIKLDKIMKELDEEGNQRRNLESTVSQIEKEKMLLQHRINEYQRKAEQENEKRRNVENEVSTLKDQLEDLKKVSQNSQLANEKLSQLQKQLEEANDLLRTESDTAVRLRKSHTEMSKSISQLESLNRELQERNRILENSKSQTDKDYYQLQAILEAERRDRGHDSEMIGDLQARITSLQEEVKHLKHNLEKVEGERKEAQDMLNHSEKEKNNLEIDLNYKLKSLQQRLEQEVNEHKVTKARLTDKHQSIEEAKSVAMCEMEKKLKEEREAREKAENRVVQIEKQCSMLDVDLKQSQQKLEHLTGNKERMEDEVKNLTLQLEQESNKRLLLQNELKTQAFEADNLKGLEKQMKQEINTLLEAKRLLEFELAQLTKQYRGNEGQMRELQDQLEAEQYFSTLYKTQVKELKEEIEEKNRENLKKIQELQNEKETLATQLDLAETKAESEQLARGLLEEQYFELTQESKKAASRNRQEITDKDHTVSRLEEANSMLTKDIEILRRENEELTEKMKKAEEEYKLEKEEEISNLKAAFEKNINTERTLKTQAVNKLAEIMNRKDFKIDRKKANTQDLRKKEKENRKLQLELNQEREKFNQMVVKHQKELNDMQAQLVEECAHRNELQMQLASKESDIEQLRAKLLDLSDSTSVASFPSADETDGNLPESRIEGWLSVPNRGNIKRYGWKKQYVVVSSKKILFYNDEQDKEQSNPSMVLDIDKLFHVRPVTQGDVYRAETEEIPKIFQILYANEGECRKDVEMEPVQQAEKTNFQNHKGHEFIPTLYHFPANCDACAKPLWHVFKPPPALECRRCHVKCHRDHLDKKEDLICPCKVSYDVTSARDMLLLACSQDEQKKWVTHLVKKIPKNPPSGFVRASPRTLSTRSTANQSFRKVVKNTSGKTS

[16] = molecular target: Testis-specific serine/threonine-protein kinase 2 (Homo sapiens) (UniProt Q96PF2); assay: Inhibition of recombinant full-length human TSSK2 at 1 uM using KKKVSRSGLYRSPSMPENLNRPR as substrate measured after 40 mins in presence of [gamma33P]ATP by scintillation counting method relative to control
[17] = test system: A549; assay: Downregulation of SOX2 in human A549 cells at 0.25 to 1 uM by Western blot analysis; type: functional, cell-based
[18] = test system: Serine/threonine-protein kinase Chk2 (Homo sapiens), O96017 [I157T]; assay: Inhibition of recombinant human CHK2 I157T mutant (5 to end residues) at 1 uM using KKKVSRSGLYRSPSMPENLNRPR as substrate measured after 40 mins in presence of [gamma33P]ATP by scintillation counting method relative to control; procedure, shortened: as §2
Serine/threonine-protein kinase Chk2 (Homo sapiens), O96017 [I157T], sequence (O96017 whole entry I157T): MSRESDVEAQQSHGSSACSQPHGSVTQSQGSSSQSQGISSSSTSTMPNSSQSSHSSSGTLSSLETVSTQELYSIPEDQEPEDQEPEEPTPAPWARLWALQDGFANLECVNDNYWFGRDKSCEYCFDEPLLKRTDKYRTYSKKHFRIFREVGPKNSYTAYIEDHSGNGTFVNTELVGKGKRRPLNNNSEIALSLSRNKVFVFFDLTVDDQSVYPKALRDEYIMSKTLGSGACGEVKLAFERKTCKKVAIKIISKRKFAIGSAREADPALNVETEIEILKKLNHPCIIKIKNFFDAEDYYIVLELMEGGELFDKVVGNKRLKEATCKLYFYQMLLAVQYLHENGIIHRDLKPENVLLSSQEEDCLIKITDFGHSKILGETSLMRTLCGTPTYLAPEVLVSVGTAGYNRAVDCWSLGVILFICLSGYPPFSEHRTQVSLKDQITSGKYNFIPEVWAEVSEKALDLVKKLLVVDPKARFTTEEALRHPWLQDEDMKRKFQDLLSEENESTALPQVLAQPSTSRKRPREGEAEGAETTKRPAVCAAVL

[19] = test system: Mast/stem cell growth factor receptor Kit (Homo sapiens), P10721 [V560G]; assay: Inhibition of recombinant human cKit (544 to end residues) V560G mutant at 1 uM using GGMEDIYFEFMGGKKK as substrate measured after 40 mins in presence of [gamma33P]ATP by scintillation counting method relative to control; procedure, shortened: as §2
[20] = molecular target: Ephrin type-A receptor 1 (Homo sapiens) (UniProt P21709); assay: Inhibition of recombinant human EphA1 (568 to end residues) at 1 uM using KKKSPGEYVNIEF as substrate measured after 40 mins in presence of [gamma33P]ATP by scintillation counting method relative to control
Ephrin type-A receptor 1 (Homo sapiens), sequence (P21709 whole entry): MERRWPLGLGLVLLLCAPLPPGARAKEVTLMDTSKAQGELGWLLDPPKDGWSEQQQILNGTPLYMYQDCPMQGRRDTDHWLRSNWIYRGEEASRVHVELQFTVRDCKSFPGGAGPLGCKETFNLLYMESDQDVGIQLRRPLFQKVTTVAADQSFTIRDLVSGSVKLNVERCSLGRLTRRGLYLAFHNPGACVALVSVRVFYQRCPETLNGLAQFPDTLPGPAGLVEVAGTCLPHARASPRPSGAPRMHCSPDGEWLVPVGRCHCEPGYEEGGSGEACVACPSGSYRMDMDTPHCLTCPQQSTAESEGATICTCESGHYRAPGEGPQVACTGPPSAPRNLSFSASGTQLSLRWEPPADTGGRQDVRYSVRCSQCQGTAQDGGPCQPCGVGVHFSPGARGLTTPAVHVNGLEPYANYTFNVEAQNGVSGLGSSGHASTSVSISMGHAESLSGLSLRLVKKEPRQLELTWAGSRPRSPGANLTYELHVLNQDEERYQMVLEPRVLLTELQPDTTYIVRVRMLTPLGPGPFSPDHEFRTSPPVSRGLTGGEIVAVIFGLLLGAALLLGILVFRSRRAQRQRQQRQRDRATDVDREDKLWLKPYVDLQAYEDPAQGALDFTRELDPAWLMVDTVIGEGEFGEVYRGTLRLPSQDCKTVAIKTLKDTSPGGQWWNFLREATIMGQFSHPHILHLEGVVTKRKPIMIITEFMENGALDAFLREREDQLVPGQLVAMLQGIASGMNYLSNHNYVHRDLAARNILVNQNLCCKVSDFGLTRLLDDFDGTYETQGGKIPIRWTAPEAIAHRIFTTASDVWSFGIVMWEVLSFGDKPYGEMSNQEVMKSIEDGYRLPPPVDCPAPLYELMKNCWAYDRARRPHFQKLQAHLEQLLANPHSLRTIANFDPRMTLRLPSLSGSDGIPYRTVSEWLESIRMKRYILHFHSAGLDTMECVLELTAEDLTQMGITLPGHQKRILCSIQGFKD

[21] = species: Homo sapiens; assay: Inhibition of recombinant full-length human PI3K p120gamma R459Q mutant at 1 uM using phosphatidylinositol-4, 5-bisphosphate as substrate measured after 40 mins by fluorescence assay relative to control
[22] = molecular target: Serine/threonine-protein kinase Nek7 (Homo sapiens) (UniProt Q8TDX7); assay: Inhibition of recombinant human NEK7 (2 to end residues) at 1 uM using FLAKSFGSPNRAY as substrate measured after 40 mins in presence of [gamma33P]ATP by scintillation counting method relative to control

CN(C)C(=O)c1cc2cnc(Nc3ccc(NC(=O)CCCCCCCN=C=S)cc3)nc2n1C1CCCC1
inhibition [1]: -7%
inhibition [2]: 2%
inhibition [3]: 16%
inhibition [4]: 3%
inhibition [5]: 17%
inhibition [6]: 4%
Activity [7]: Active
Activity [8]: 5.83%
inhibition [9]: 87%
inhibition [10]: 6%
inhibition [11]: 0%
Activity [12]: 1.76%
inhibition [13]: 71%
inhibition [14]: 12%
inhibition [15]: 11%
inhibition [16]: -3%
Activity [17]: Active
inhibition [18]: 43%
inhibition [19]: 54%
inhibition [20]: 44%
inhibition [21]: 14%
inhibition [22]: -6%
